Assay results reported in ChEMBL document CHEMBL1141075, “4-Oxo-4,7-dihydrothieno[2,3-b]pyridines as non-nucleoside inhibitors of human cytomegalovirus and related herpesvirus polymerases” (J Med Chem, 2005).

How the values were obtained:
[1] = biological target: T1, DNA polymerase catalytic subunit (Herpes simplex virus (type 1 / strain 17), UniProt P04293); assay: Inhibition of herpes simplex virus type 1 DNA polymerase (95 uL) activity in a solution containing […] HEPES (pH 7.5), incubation for 12 minutes at 26 degrees C; set-up: species or system Human alphaherpesvirus 1
T1 sequence (P04293 whole entry): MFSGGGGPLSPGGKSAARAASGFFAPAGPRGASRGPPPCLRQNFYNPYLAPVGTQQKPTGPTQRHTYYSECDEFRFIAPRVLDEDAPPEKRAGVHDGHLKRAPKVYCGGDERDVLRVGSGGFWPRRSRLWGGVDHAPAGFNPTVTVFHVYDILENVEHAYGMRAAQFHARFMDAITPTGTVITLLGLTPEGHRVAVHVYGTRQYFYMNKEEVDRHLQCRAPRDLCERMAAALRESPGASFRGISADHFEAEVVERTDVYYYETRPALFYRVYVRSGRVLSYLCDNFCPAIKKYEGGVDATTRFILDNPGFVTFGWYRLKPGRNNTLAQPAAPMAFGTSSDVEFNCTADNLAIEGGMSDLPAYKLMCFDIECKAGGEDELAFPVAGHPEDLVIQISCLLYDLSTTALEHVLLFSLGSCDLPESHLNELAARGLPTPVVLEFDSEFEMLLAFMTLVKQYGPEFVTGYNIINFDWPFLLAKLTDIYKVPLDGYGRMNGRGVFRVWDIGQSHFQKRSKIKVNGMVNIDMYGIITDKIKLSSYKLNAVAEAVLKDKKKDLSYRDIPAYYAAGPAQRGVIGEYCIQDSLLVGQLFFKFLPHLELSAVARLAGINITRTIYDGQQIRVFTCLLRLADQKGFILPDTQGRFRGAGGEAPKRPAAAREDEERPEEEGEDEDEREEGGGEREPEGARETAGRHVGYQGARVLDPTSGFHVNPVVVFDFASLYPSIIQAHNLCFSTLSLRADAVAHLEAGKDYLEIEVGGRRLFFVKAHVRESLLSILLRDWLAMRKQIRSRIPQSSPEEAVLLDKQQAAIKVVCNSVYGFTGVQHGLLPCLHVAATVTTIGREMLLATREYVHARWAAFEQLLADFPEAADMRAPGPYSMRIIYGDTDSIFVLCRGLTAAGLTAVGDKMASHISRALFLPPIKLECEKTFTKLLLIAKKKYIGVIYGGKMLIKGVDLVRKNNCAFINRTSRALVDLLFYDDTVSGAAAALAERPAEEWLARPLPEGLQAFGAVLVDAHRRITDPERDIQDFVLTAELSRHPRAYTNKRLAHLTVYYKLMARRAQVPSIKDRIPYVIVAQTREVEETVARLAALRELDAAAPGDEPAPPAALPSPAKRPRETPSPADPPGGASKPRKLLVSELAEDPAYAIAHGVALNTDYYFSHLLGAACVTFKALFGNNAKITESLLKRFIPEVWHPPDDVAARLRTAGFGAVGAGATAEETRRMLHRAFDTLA

[2] = test system: Vero; assay: Antiviral activity against herpes simplex virus type 2 (V826A) plaque forming unit grown on Human foreskin fibroblast cells upon incubation for 1 hour at 37 degrees C with compound dissolved in DMSO; type: functional, cell-based; conditions: Chlorocebus sabaeus
How it was run: (§1)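 Plaque reduction: about 50 PFU added per well of a 24-well dish of the appropriate cells, 1 h at 37 °C, then the inoculum was replaced by drug-containing DMEM with 10% FBS and 0.8% carboxymethyl cellulose. DMSO stocks were 200-fold. Plates were held at 37 °C until plaques formed. Plaques were counted microscopically or after crystal violet stain. Percent inhibition was taken against the uninhibited control, with IC50 by linear regression.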

[3] = test system: HFF; assay: Antiviral activity against human cytomegalovirus Ad169 (V823A) plaque forming unit grown on Human foreskin fibroblast cells upon incubation for 1 hour at 37 degrees C with compound dissolved in DMSO; type: functional, cell-based, Human betaherpesvirus 5; how it was run: as §1
[4] = test system: Vero; assay: Antiviral activity against herpes simplex virus type 1 Patton (WT) plaque forming unit grown on Human foreskin fibroblast cells upon incubation for 1 hour at 37 degrees C with compound dissolved in DMSO; type: functional, cell-based; conditions: Chlorocebus sabaeus; how it was run: as §1
[5] = test system: Vero; assay: Antiviral activity against herpes simplex virus type 1 KOS (WT) plaque forming unit grown on African green monkey kidney Vero cells upon incubation for 1 hour at 37 degrees C with compound dissolved in DMSO; conditions: Chlorocebus sabaeus
[6] = test system: Vero; assay: Antiviral activity against herpes simplex virus type 2 (WT) plaque forming unit grown on Human foreskin fibroblast cells upon incubation for 1 hour at 37 degrees C with compound dissolved in DMSO; type: functional, cell-based; conditions: Chlorocebus sabaeus
How it was run: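 Plaque reduction: about 50 PFU per well onto the appropriate cell monolayer, adsorbed 1 h at 37 °C. Inoculum was then replaced with DMEM containing 10% FBS, 0.8% carboxymethyl cellulose and diluted compound from 200-fold DMSO stocks. Plates were held at 37 °C until plaques formed, which were counted microscopically or after crystal violet staining. IC50 came from linear regression of % inhibition versus untreated control, as the mean of two determinations.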

[7] = test system: Vero; assay: Antiviral activity against herpes simplex virus type 1 KOS (PAAr5) plaque forming unit grown on African green monkey kidney Vero cells upon incubation for 1 hour at 37 degrees C with compound dissolved in DMSO; conditions: Chlorocebus sabaeus
[8] = test system: Vero; assay: Antiviral activity against herpes simplex virus type 1 KOS (PFAr2) plaque forming unit grown on Human foreskin fibroblast cells upon incubation for 1 hour at 37 degrees C with compound dissolved in DMSO; type: functional, cell-based; conditions: Chlorocebus sabaeus; how it was run: as §1
[9] = test system: HFF; assay: Antiviral activity against human cytomegalovirus Ad169 (WT) plaque forming unit grown on Human foreskin fibroblast cells upon incubation for 1 hour at 37 degrees C with compound dissolved in DMSO; type: functional, cell-based, Human betaherpesvirus 5; how it was run: as §1
[10] = test system: Vero; assay: Antiviral activity against herpes simplex virus type 1 KOS (V823A) plaque forming unit grown on Human foreskin fibroblast cells upon incubation for 1 hour at 37 degrees C with compound dissolved in DMSO; type: functional, cell-based; conditions: Chlorocebus sabaeus; how it was run: as §1
[11] = test system: Vero; assay: Antiviral activity against herpes simplex virus type 1 KOS (AraAr13) plaque forming unit grown on Human foreskin fibroblast cells upon incubation for 1 hour at 37 degrees C with compound dissolved in DMSO; type: functional, cell-based; conditions: Chlorocebus sabaeus; how it was run: as §1
[12] = test system: Vero; assay: Antiviral activity against herpes simplex virus type 1 Patton(BWr) plaque forming unit grown on Human foreskin fibroblast cells upon incubation for 1 hour at 37 degrees C with compound dissolved in DMSO; type: functional, cell-based; conditions: Chlorocebus sabaeus; how it was run: as §1

Row | SMILES | IC50 [1] | IC50 [2] | IC50 [3] | IC50 [4] | IC50 [5] | IC50 [6] | IC50 [7] | IC50 [8] | IC50 [9] | IC50 [10] | IC50 [11] | IC50 [12]
1 | Cn1cc(C(=O)NCc2ccc(Cl)cc2)c(=O)c2cc(CN3CCOCC3)ccc21 | 600 nM | – | – | – | – | – | – | – | – | – | – | –
2 | O=C(NCc1ccc(Cl)cc1)c1cnc2ccc(CCCO)cc2c1O | 300 nM | – | – | – | – | – | – | – | – | – | – | –
3 | Cn1cc(C(=O)NCc2ccc(Cl)cc2)c(=O)c2cc(CN3CCOCC3)sc21 | – | > 50000 nM | 6200 nM | 5400 nM | 5600 nM | 800 nM | 800 nM | 2500 nM | 1500 nM | > 50000 nM | 2100 nM | 2500 nM
